What all share (assay type): functional
Assay [1] deals with Mycobacterium kansasii. The assay is described as follows: Antimycobacterial activity against Mycobacterium kansasii 6509/96 after 7 days. As to conditions: 6509/96, 168 h. A digest of the protocol: (§1)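 Šula's semisynthetic medium micromethod at 37 °C, read after 7, 14 and 21 days. The 1.0 McFarland suspension was diluted 10^-4. MIC determined. 6509/96 is a clinical isolate.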

Assay [2] deals with Mycobacterium kansasii. As to the kind of experiment: Antimycobacterial activity against Mycobacterium kansasii 235/80 after 7 days. As to conditions: 235/80, 168 h. A digest of the protocol:
as §1

Assay [3] concerns Mycobacterium tuberculosis. The assay is described as follows: Antimycobacterial activity against Mycobacterium tuberculosis H37Rv 331/88 after 14 days. As to conditions: H37Rv 331/88, 336 h.
Assay [4] concerns Mycobacterium tuberculosis. As to the kind of experiment: Antimycobacterial activity against Mycobacterium tuberculosis H37Rv 331/88 after 21 days. As to conditions: H37Rv 331/88, 504 h.
For assay [5], the system named is Mycobacterium avium. The assay is described as follows: Antimycobacterial activity against Mycobacterium avium 330/80 after 21 days. As to conditions: 330/80, 504 h.
For assay [6], the system named is Mycobacterium avium. As to the kind of experiment: Antimycobacterial activity against Mycobacterium avium 330/80 after 14 days. As to conditions: 330/80, 336 h.
Assay [7] has as its system Mycobacterium kansasii. As to the kind of experiment: Antimycobacterial activity against Mycobacterium kansasii 6509/96 after 14 days. As to conditions: 6509/96, 336 h. A digest of the protocol: as §1
The test system of assay [8] is Mycobacterium kansasii. As to the kind of experiment: Antimycobacterial activity against Mycobacterium kansasii 235/80 after 14 days. As to conditions: 235/80, 336 h. In short, it runs like this:
as §1

Assay [9] has as its system Mycobacterium kansasii. As to the kind of experiment: Antimycobacterial activity against Mycobacterium kansasii 235/80 after 21 days. As to conditions: 235/80, 504 h. A digest of the protocol: as §1
For assay [10], the system named is Mycobacterium kansasii. As to the kind of experiment: Antimycobacterial activity against Mycobacterium kansasii 6509/96 after 21 days. As to conditions: 6509/96, 504 h. A digest of the protocol: as §1
In assay [11] the test system is Pseudomonas aeruginosa. The assay is described as follows: Antibacterial activity against Pseudomonas aeruginosa CCM 1961 after 48 hrs by microdilution broth method. As to conditions: CCM 1961, 48 h. In short, it runs like this: (§2)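 Mueller-Hinton broth microdilution (modified M07-A07), pH 7.4 (±0.2). Compounds dissolved in DMSO, tested at final 500 to 0.49 µmol/L. Inoculum in sterile water matched to 0.5 McFarland. Incubated in the dark, humid atmosphere, 35 °C, read at 24 and 48 h visually and at 540 nm. MIC taken as ≥95% growth reduction (IC95) versus control.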
In general terms: Broth dilution looks for growth in wells or tubes with falling amounts of substance.

Assay [12] deals with Escherichia coli. The assay is described as follows: Antibacterial activity against Escherichia coli CCM4517 after 24 hrs by microdilution broth method. As to conditions: CCM4517, 24 h. In short, it runs like this:
as §2

The subject of assay [13] is Escherichia coli. The assay is described as follows: Antibacterial activity against Escherichia coli CCM4517 after 48 hrs by microdilution broth method. As to conditions: CCM4517, 48 h. In short, it runs like this: as §2
Assay [14] deals with Staphylococcus epidermidis. As to the kind of experiment: Antibacterial activity against Staphylococcus epidermidis H 6966/08 after 48 hrs by microdilution broth method. As to conditions: H 6966/08, 48 h. A digest of the protocol: as §2
Assay [15] has as its system Staphylococcus aureus. As to the kind of experiment: Antibacterial activity against methicillin-resistant Staphylococcus aureus H 5996/08 after 48 hrs by microdilution broth method. As to conditions: H 5996/08, 48 h.
Assay [16] deals with Klebsiella pneumoniae. As to the kind of experiment: Antibacterial activity against Klebsiella pneumoniae D 11750/08 after 24 hrs by microdilution broth method. As to conditions: D 11750/08, 24 h. In short, it runs like this:
as §2

Assay [17] concerns Staphylococcus epidermidis. As to the kind of experiment: Antibacterial activity against Staphylococcus epidermidis H 6966/08 after 24 hrs by microdilution broth method. As to conditions: H 6966/08, 24 h. A digest of the protocol:
as §2

The subject of assay [18] is Staphylococcus aureus. The assay is described as follows: Antibacterial activity against methicillin-resistant Staphylococcus aureus H 5996/08 after 24 hrs by microdilution broth method. As to conditions: H 5996/08, 24 h.
Assay [19] has as its system Staphylococcus aureus. The assay is described as follows: Antibacterial activity against Staphylococcus aureus CCM 4516/08 after 24 hrs by microdilution broth method. As to conditions: CCM 4516/08, 24 h.
The test system of assay [20] is Staphylococcus aureus. The assay is described as follows: Antibacterial activity against Staphylococcus aureus CCM 4516/08 after 48 hrs by microdilution broth method. As to conditions: CCM 4516/08, 48 h.
The test system of assay [21] is Enterococcus sp. The assay is described as follows: Antibacterial activity against Enterococcus sp. J 14365/08 after 48 hrs by microdilution broth method. As to conditions: J 14365/08, 48 h. In short, it runs like this: as §2
Assay [22] deals with Enterococcus sp. The assay is described as follows: Antibacterial activity against Enterococcus sp. J 14365/08 after 24 hrs by microdilution broth method. As to conditions: J 14365/08, 24 h. In short, it runs like this:
as §2

The subject of assay [23] is Klebsiella pneumoniae. The assay is described as follows: Antibacterial activity against ESBL-positive Klebsiella pneumoniae J 14368/08 after 48 hrs by microdilution broth method. As to conditions: J 14368/08, 48 h. In short, it runs like this:
as §2

In assay [24] the test system is Klebsiella pneumoniae. As to the kind of experiment: Antibacterial activity against Klebsiella pneumoniae D 11750/08 after 48 hrs by microdilution broth method. As to conditions: D 11750/08, 48 h. A digest of the protocol:
as §2

The test system of assay [25] is Klebsiella pneumoniae. As to the kind of experiment: Antibacterial activity against ESBL-positive Klebsiella pneumoniae J 14368/08 after 24 hrs by microdilution broth method. As to conditions: J 14368/08, 24 h. A digest of the protocol: as §2
Assay [26] relates to Pseudomonas aeruginosa. As to the kind of experiment: Antibacterial activity against Pseudomonas aeruginosa CCM 1961 after 24 hrs by microdilution broth method. As to conditions: CCM 1961, 24 h. A digest of the protocol:
as §2

The structures appear in SMILES notation. In brackets after ≈: the same amount, converted by molar mass. Where only a bound is given, the exact number is not on record here.

What is called MIC is the smallest concentration in the dilution series that meets the test's criterion for growth inhibition. Take `O=C(Nc1cccc(I)c1)c1cccc([N+](=O)[O-])c1O`: the minimum inhibitory concentration (MIC) is 125 µM (≈ 48 µg/mL) in assay [1]; 62.5 µM (≈ 24 µg/mL) in [2]; 62.5 µM (≈ 24 µg/mL) in assay [3]; 62.5 µM (≈ 24 µg/mL) in assay [4]; 500 µM (≈ 192 µg/mL) in assay [5]; 500 µM (≈ 192 µg/mL) in [6]. The MIC in assay [7], in assay [8], in assay [9] and in assay [10] was 125 µM (≈ 48 µg/mL) each time.
Regarding `NNC(=O)c1ccncc1` [ISONIAZID], the MIC in [1] is 4 µM (≈ 0.549 µg/mL); in [2], greater than 250 µM; in assay [3], 0.5 µM (≈ 0.0686 µg/mL); in assay [4] it was 1 µM (≈ 0.137 µg/mL); in assay [5], greater than 250 µM; in assay [6] it was greater than 250 µM. Besides, the MIC is 8 µM (≈ 1.1 µg/mL) in [7], greater than 250 µM in [8], greater than 250 µM in [9] and 8 µM (≈ 1.1 µg/mL) in [10].
`O=C(Nc1ccc([N+](=O)[O-])c(C(F)(F)F)c1)c1cccc([N+](=O)[O-])c1O`: the MIC was determined as 32 µM (≈ 11.9 µg/mL) in assay [1]; 32 µM (≈ 11.9 µg/mL) in assay [2]; 16 µM (≈ 5.94 µg/mL) in [3]; 16 µM (≈ 5.94 µg/mL) in assay [4]; 500 µM (≈ 186 µg/mL) in assay [5]; 250 µM (≈ 92.8 µg/mL) in assay [6]. Further, the MIC in assay [7] came out at 62.5 µM (≈ 23.2 µg/mL); in [8] it was 62.5 µM (≈ 23.2 µg/mL); in assay [9], 125 µM (≈ 46.4 µg/mL); in [10], 62.5 µM (≈ 23.2 µg/mL).
Regarding `O=C(Nc1cccc(Cl)c1)c1cccc([N+](=O)[O-])c1O`, the MIC in [1] was 125 µM (≈ 36.6 µg/mL); in [2], 62.5 µM (≈ 18.3 µg/mL); in assay [3], 62.5 µM (≈ 18.3 µg/mL); in assay [4], 62.5 µM (≈ 18.3 µg/mL); in [5], 500 µM (≈ 146 µg/mL); in [6], 500 µM (≈ 146 µg/mL). For the same compound, the MIC in [7] worked out at 125 µM (≈ 36.6 µg/mL); in assay [8] it was 125 µM (≈ 36.6 µg/mL); in assay [9] it was 250 µM (≈ 73.2 µg/mL); in assay [10], 125 µM (≈ 36.6 µg/mL).
With `CC1(C)S[C@@H]2[C@H](NC(=O)Cc3ccccc3)C(=O)N2[C@H]1C(=O)O` [PENICILLIN G], the MIC is greater than 500 µM in [11]; 125 µM (≈ 41.8 µg/mL) in assay [12]; 125 µM (≈ 41.8 µg/mL) in assay [13]; 250 µM (≈ 83.6 µg/mL) in [14]; 125 µM (≈ 41.8 µg/mL) in [15]; 500 µM (≈ 167 µg/mL) in assay [16]. Further, the MIC in assay [17] worked out at 250 µM (≈ 83.6 µg/mL); in assay [18], 62.5 µM (≈ 20.9 µg/mL); in assay [19], 0.98 µM (≈ 0.328 µg/mL); in assay [20], 0.98 µM (≈ 0.328 µg/mL); in assay [21], 15.6 µM (≈ 5.22 µg/mL); in assay [22] it was 7.81 µM (≈ 2.61 µg/mL). The MIC was greater than 500 µM in [23], 500 µM (≈ 167 µg/mL) in assay [24], greater than 500 µM in assay [25] and greater than 500 µM in assay [26].

Values taken from ChEMBL document CHEMBL3627671, “Novel derivatives of nitro-substituted salicylic acids: Synthesis, antimicrobial activity and cytotoxicity” (Bioorg Med Chem, 2015).
